Data published in ChEMBL document CHEMBL1157464, “1-[(3-Aryloxy-3-aryl)propyl]-1H-imidazoles, new imidazoles with potent activity against Candida albicans and dermatophytes. Synthesis, structure-activity relationship, and molecular modeling studies” (J Med Chem, 2008).
In brackets after ≈: the same amount, converted by molar mass.

Tests used:
Arthrodermataceae [1] = assay: Antifungal activity against dermatophytes at 28 degC after 7 days by broth microdilution test; type: functional; conditions: 168 h
How it was run: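 Ten clinical isolates (two M. canis, five M. gypseum, three T. mentagrophytes) tested by NCCLS M38-A broth microdilution in MOPS-buffered RPMI 1640, pH 7.0, over 0.25–128 µg/mL. Conidial/hyphal suspension from PDA slants (28 °C, 7 days) adjusted to 65–70% transmittance at OD530, then diluted 1:50.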

[2] = Cytotoxicity against human U937 cells assessed as reduction of cell viability after 24 hrs by MTT assay; type: cell-based, U-937
How it was run: (§1)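 U937 and K562 cells, from ATCC, plated at 5 × 10^4/mL in phenol-red-free RPMI-1640 with 20% FBS and penicillin/streptomycin. Compounds added 2 h later at 25–100 µg/mL, then 24 h at 37 °C. MTT at 1 mg/mL for 3 h, formazan dissolved in isopropanol with 0.1 N HCl, absorbance read at 570 nm. CC50 is the concentration reducing viability by 50% versus the drug-free control.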

Candida albicans [3] = assay: Antifungal activity against Candida albicans ATCC 10261 at 35 degC after 48 hrs by broth microdilution test; type: functional; conditions: Candida albicans, ATCC 10261, 48 h; for MIC: read-out: MIC; for MIC50: read-out: MIC50; for MIC90: read-out: MIC90
How it was run: (§2)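 Broth microdilution per NCCLS M27-A2. Stocks in 100% DMSO, diluted in RPMI 1640 with 0.165 M MOPS at pH 7.0; final range 0.25–128 µg/mL. Inoculum 1000–5000 cells/mL from SDA subcultures. […] C. parapsilosis ATCC22019 served as QC strain.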

[4] = Cytotoxicity against human K562 cells after assessed as reduction of cell viability 24 hrs by MTT assay; type: cell-based; how it was run: as §1
Arthrodermataceae [5] = assay: Antifungal activity against dermatophytes at 28 degC after 48 to 96 hrs by broth microdilution test
Candida parapsilosis = assay: Antifungal activity against Candida parapsilosis ATCC 22019 at 35 degC after 48 hrs by broth microdilution test; type: functional; conditions: Lodderomyces parapsilosis, ATCC 22019, 48 h; for MFC: read-out: MFC; for MIC: read-out: MIC; how it was run: as §2
Arthrodermataceae [6] = assay: Antifungal activity against dermatophytes at 28 degC after 5 days by broth microdilution test; conditions: for MFC: Arthrodermataceae
Candida albicans [7] = assay: Antifungal activity against Candida albicans ATCC 10261 at 35 degC after 48 to 96 hrs by broth microdilution test; type: functional; conditions: for MFC: Candida albicans, ATCC 10261, read-out: MFC
How it was run: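 Minimal fungicidal concentration for Candida. […] MFC is the lowest concentration allowing fewer than two colonies (99% killing).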

Candida albicans [8] = assay: Antifungal activity against fluconazole-resistant Candida albicans isolated from oropharyngeal or vaginal disease patient after 48 hrs by broth microdilution test; type: functional
Candida albicans [9] = assay: Antifungal activity against fluconazole-sensitive Candida albicans Fe40 at 35 degC after 48 hrs by broth microdilution test; type: functional; how it was run: as §2

| SMILES | MIC (Arthrodermataceae [1]) [µg/mL] | MIC50 (Arthrodermataceae [1]) [µg/mL] | MIC90 (Arthrodermataceae [1]) [µg/mL] | MIC (Candida albicans [3]) [µg/mL] | MIC50 (Candida albicans [3]) [µg/mL] | MIC90 (Candida albicans [3]) [µg/mL] | MIC (Candida parapsilosis) [µg/mL] | CC50 at 24 h [2] [µM] | CC50 at 24 h [4] [µM] | MFC50 (Arthrodermataceae [5]) [µg/mL] | MFC (Candida parapsilosis) [µg/mL] | MFC90 (Arthrodermataceae [6]) [µg/mL] | MFC (Arthrodermataceae [6]) [µg/mL] | MFC50 (Candida albicans [7]) [µg/mL] | MFC90 (Candida albicans [7]) [µg/mL] | MFC (Candida albicans [7]) [µg/mL] | MIC (Candida albicans [8]) [µg/mL] | MIC (Candida albicans [9]) [µg/mL] |
| --- | --- | --- | --- | --- | --- | --- | --- | --- | --- | --- | --- | --- | --- | --- | --- | --- | --- | --- |
| Clc1cc(Cl)cc(OC(CCn2ccnc2)c2ccccc2)c1 (stereo not given) | 7.2 (≈ 20.7 µM) | 8 (≈ 23 µM) | 8 (≈ 23 µM) | 13.8 (≈ 39.7 µM) | 16 (≈ 46.1 µM) | 16 (≈ 46.1 µM) | 0.5 (≈ 1.44 µM) |  |  | 16 (≈ 46.1 µM) | 4 (≈ 11.5 µM) | 16 (≈ 46.1 µM) | 15 (≈ 43.2 µM) | 32 (≈ 92.2 µM) | 64 (≈ 184 µM) | 29.8 (≈ 85.8 µM) |  |  |
| Clc1cccc(Cl)c1OC(CCn1ccnc1)c1ccccc1 (stereo not given) | 7.6 (≈ 21.9 µM) | 8 (≈ 23 µM) | 8 (≈ 23 µM) | 46.2 (≈ 133 µM) | 64 (≈ 184 µM) | 64 (≈ 184 µM) | 2 (≈ 5.76 µM) |  |  | 32 (≈ 92.2 µM) | 32 (≈ 92.2 µM) | 32 (≈ 92.2 µM) | 28.8 (≈ 82.9 µM) | 64 (≈ 184 µM) | 64 (≈ 184 µM) | 64 (≈ 184 µM) |  |  |
| c1ccc(OC(CCn2ccnc2)c2ccccc2)cc1 (stereo not given) | 24.1 (≈ 86.6 µM) | 16 (≈ 57.5 µM) | 32 (≈ 115 µM) | 62.7 (≈ 225 µM) | 32 (≈ 115 µM) | 128 (≈ 460 µM) | 16 (≈ 57.5 µM) | 201 | 220 | 64 (≈ 230 µM) | 32 (≈ 115 µM) | 64 (≈ 230 µM) | 56.5 (≈ 203 µM) | 64 (≈ 230 µM) | 128 (≈ 460 µM) | 83.2 (≈ 299 µM) |  |  |
| Clc1ccc(C(CCn2ccnc2)Oc2c(Cl)cccc2Cl)cc1 (stereo not given) |  |  |  | 5 (≈ 13.1 µM) | 2 (≈ 5.24 µM) | 8 (≈ 21 µM) | 1 (≈ 2.62 µM) | 271 | 135 |  | 4 (≈ 10.5 µM) |  |  | 8 (≈ 21 µM) | 16 (≈ 41.9 µM) | 14.7 (≈ 38.5 µM) | 6.8 (≈ 17.8 µM) | 2 (≈ 5.24 µM) |
| Fc1ccc(C(CCn2ccnc2)Oc2cc(Cl)cc(Cl)c2)cc1 (stereo not given) | 16.2 (≈ 44.4 µM) | 16 (≈ 43.8 µM) | 16 (≈ 43.8 µM) | 8.8 (≈ 24.1 µM) | 8 (≈ 21.9 µM) | 16 (≈ 43.8 µM) | 1 (≈ 2.74 µM) | 160 | 98.1 | 32 (≈ 87.6 µM) | 4 (≈ 11 µM) | 32 (≈ 87.6 µM) | 28.5 (≈ 78 µM) | 16 (≈ 43.8 µM) | 16 (≈ 43.8 µM) | 11.7 (≈ 32 µM) | 12.8 (≈ 35 µM) | 8 (≈ 21.9 µM) |

The remaining compounds from weak to strong by MIC (Candida albicans [3]), led by results:

| MIC (Arthrodermataceae [1]) [µg/mL] | MIC50 (Arthrodermataceae [1]) [µg/mL] | MIC90 (Arthrodermataceae [1]) [µg/mL] | MIC (Candida albicans [3]) [µg/mL] | MIC50 (Candida albicans [3]) [µg/mL] | MIC90 (Candida albicans [3]) [µg/mL] | MIC (Candida parapsilosis) [µg/mL] | SMILES | CC50 at 24 h [2] [µM] | CC50 at 24 h [4] [µM] | MFC50 (Arthrodermataceae [5]) [µg/mL] | MFC (Candida parapsilosis) [µg/mL] | MFC90 (Arthrodermataceae [6]) [µg/mL] | MFC (Arthrodermataceae [6]) [µg/mL] | MFC50 (Candida albicans [7]) [µg/mL] | MFC90 (Candida albicans [7]) [µg/mL] | MFC (Candida albicans [7]) [µg/mL] | MIC (Candida albicans [8]) [µg/mL] | MIC (Candida albicans [9]) [µg/mL] |
| --- | --- | --- | --- | --- | --- | --- | --- | --- | --- | --- | --- | --- | --- | --- | --- | --- | --- | --- |
|  |  |  | 18.5 (≈ 52.1 µM) | 8 (≈ 22.5 µM) | 32 (≈ 90.2 µM) | 8 (≈ 22.5 µM) | CC(C)c1ccc(OC(CCn2ccnc2)c2ccc(Cl)cc2)cc1 (stereo not given) | 208 | 138 |  | 32 (≈ 90.2 µM) |  |  | 32 (≈ 90.2 µM) | 32 (≈ 90.2 µM) | 25.5 (≈ 71.9 µM) |  |  |
|  |  |  | 8.7 (≈ 27.2 µM) | 4 (≈ 12.5 µM) | 16 (≈ 49.9 µM) | 4 (≈ 12.5 µM) | CCc1ccc(OC(CCn2ccnc2)c2ccc(C)cc2)cc1 (stereo not given) | 152 | 136 |  | 8 (≈ 25 µM) |  |  | 32 (≈ 99.9 µM) | 32 (≈ 99.9 µM) | 28 (≈ 87.4 µM) |  |  |
|  |  |  | 6.5 (≈ 19.1 µM) | 8 (≈ 23.5 µM) | 8 (≈ 23.5 µM) | 8 (≈ 23.5 µM) | CCc1ccc(OC(CCn2ccnc2)c2ccc(Cl)cc2)cc1 (stereo not given) | 265 | 185 |  | 16 (≈ 46.9 µM) |  |  | 8 (≈ 23.5 µM) | 16 (≈ 46.9 µM) | 12.5 (≈ 36.7 µM) |  |  |
| 12 (≈ 33.2 µM) | 8 (≈ 22.1 µM) | 16 (≈ 44.3 µM) | 3.15 (≈ 8.72 µM) | 4 (≈ 11.1 µM) | 4 (≈ 11.1 µM) | 1 (≈ 2.77 µM) | Cc1ccc(C(CCn2ccnc2)Oc2ccc(Cl)cc2Cl)cc1 (stereo not given) | 150 | 97 | 16 (≈ 44.3 µM) | 4 (≈ 11.1 µM) | 32 (≈ 88.6 µM) | 24 (≈ 66.4 µM) | 8 (≈ 22.1 µM) | 16 (≈ 44.3 µM) | 8.4 (≈ 23.3 µM) |  |  |
